Consider 37 compounds from ChEMBL document CHEMBL1136715, “Modifications of the ethanolamine head in N-palmitoylethanolamine: synthesis and evaluation of new agents interfering with the metabolism of anandamide” (J Med Chem, 2003).

In test [1] the target is Cannabinoid receptor 1 (Homo sapiens) (UniProt P21554). In words: Percent inhibition of specific binding of [3H]CP-55940 towards human cannabinoid receptor 1 from Chinese hamster ovary cell membranes at the concentration of 10 uM. In short, it runs like this:
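Membranes (40 μg) from CHO cells stably expressing human CB1 (grown in Ham's F12, 10% FBS, G418) were incubated with 1 nM [3H]-CP55,940 for 1 h at 30 °C in 50 mM Tris-HCl with MgCl2 and EDTA, pH 7.4, plus 50 μM PMSF. Nonspecific binding was defined with 10 μM HU-210. Filtration was on PEI-treated GF/B filters, followed by scintillation counting.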

Test [2] is filed under the species Rattus norvegicus. Kind of test: Percent inhibition of AEA (N-arachidonoylethanolamine) metabolism in rat brain homogenates using [3H]anandamide as the labeled substrate. In kind it is functional. Set-up: concentration or dose not given beside the values. Conditions: dose or concentration not given here. Summed up: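 Rat brain membranes with test compound or ethanol carrier and [3H]-AEA (2 μM final) in 10 mM Tris-HCl, 1 mM EDTA, 1% w/v fatty-acid-free BSA, pH 7.6, for 10 min at 37 °C. Ice plus chloroform/methanol (1:1) stopped the reaction, and the methanol/buffer phase was counted with quench correction. Blanks used water in place of homogenate. Values come from at least three experiments.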

Test [3] has as its target Cannabinoid receptor 2 (Homo sapiens) (UniProt P34972). In words: Percent inhibition of specific binding of [3H]WIN-55212-2 towards human cannabinoid receptor 2 from Chinese hamster ovary cell membranes at the concentration of 10 uM. In short, it runs like this:
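Membranes (40 μg) from human CB2-transfected CHO cells (Ham's F12, 10% FBS, G418) were incubated with 1 nM [3H]-WIN 55,212-2 for 1 h at 30 °C in 50 mM Tris-HCl/MgCl2/EDTA, pH 7.4, with 50 μM PMSF. Bound radioligand was collected on 0.5% PEI-pretreated GF/B filters and counted by liquid scintillation.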

The species named for test [4] is Rattus norvegicus. In words: Tested for percent inhibition of AEA (N-arachidonoylethanolamine) metabolism in rat brain homogenates using [3H]anandamide as the labeled substrate at 100 uM. In kind it is functional.
The species named for test [5] is Rattus norvegicus. Kind of test: Inhibition of AEA (N-arachidonoylethanolamine) metabolism using rat brain homogenates at pH 6 and at the concentration of 50 uM using [3H]anandamide as the labeled substrate. In kind it is functional.
The species named for test [6] is Rattus norvegicus. Kind of test: Inhibition of AEA (N-arachidonoylethanolamine) metabolism using rat brain homogenates at pH 9 using [3H]anandamide as the labeled substrate. The note with it: dose or concentration not given here. In kind it is functional. Summed up:
(§1)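 Rat brain membranes (adult, minus cerebellum) were homogenized in 20 mM HEPES pH 7.0 with 1 mM MgCl2, washed, preincubated 15 min at 37 °C, and stored at -70 °C. Incubation was with [3H]-AEA (2 μM final) for 10 min at 37 °C at pH 6 or pH 9. Chloroform/methanol stopped the reaction, and [3H]-ethanolamine in the aqueous phase was counted. pI50 and maximal inhibition came from 3–5 experiments (three homogenate preparations) over 3–100 μM (seven concentrations).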

The species named for test [7] is Rattus norvegicus. In words: Inhibition of AEA (N-arachidonoylethanolamine) metabolism using rat brain homogenates at pH 6 using [3H]-anandamide as the labeled substrate. In kind it is functional. Conditions: dose or concentration not given here. In short, it runs like this:
as §1

Cannabinoid receptor 1 (Homo sapiens), sequence (P21554 whole entry): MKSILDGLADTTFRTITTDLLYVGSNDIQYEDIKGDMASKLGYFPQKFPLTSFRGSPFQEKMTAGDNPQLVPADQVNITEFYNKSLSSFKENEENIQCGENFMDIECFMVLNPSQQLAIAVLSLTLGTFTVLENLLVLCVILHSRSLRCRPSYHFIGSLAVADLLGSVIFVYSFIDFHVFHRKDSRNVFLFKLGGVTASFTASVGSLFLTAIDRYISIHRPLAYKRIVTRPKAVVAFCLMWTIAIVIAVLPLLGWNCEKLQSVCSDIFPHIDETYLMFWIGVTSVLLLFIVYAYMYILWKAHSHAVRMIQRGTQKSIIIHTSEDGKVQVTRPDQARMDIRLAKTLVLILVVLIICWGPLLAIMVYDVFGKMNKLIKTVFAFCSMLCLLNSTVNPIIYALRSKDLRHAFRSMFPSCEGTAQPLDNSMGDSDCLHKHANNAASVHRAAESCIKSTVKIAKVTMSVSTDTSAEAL
Cannabinoid receptor 2 (Homo sapiens), sequence (P34972 whole entry): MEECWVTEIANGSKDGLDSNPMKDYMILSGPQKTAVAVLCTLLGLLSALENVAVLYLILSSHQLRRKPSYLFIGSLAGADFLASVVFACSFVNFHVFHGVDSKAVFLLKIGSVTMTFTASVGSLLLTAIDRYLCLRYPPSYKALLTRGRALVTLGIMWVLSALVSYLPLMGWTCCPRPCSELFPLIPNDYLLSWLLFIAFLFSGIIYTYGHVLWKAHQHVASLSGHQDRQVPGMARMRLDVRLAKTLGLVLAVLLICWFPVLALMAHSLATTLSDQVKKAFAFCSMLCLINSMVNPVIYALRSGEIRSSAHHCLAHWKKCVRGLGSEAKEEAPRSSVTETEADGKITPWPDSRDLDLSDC

Consider `CCCCCCCCCCCCCCCC(=O)NC(C)(C)CO`, for which the inhibition came out at 15.7% in test [1], 0% in test [2] and 6.7% in test [3].

Turning to `CCCCCCCCCCCCCCCC(=O)Nc1ccccc1O`, the inhibition in test [1] was 10.8%; in test [3], 2.7%; in test [4], 53%.

Take `CCCCCCCCCCCCCCCC(=O)NC(C)C`: the inhibition in test [5] was found to be 4%; in test [6], 39%; in test [2], 61%.

As for `CCCCCCCCCCCCCCCC(N)=O`, the inhibition amounted to 11.7% in test [1], 51% in test [2] and 12.9% in test [3].

The compound `CCCCCCCCCCCCCCCC(=O)NC1CCCCC1` had an inhibition in test [4] of 11%.

For `CCCCCCCCCCCCCCCC(=O)NCCCl`, the inhibition in test [1] worked out at 25.2%; in test [2] it was 48%; in test [3] it was 13.5%.

Take `CCCCCCCCCCCCCCCC(=O)NCCc1ccccc1`: the inhibition in test [1] was 22.8%; in test [3] it was 1.3%; in test [4] it was 19%.

Consider `CCCCCCCCCCCCCCCC(=O)Nc1ccc(C)cc1`, for which the inhibition in test [1] turned out to be 2.8%; in test [3] it was 6.5%; in test [4], 0%.

In the case of `CCCCCCCCCCCCCCCC(=O)NCCBr`, the inhibition amounted to 35.8% in test [1], 41% in test [2] and 15.1% in test [3].

Take `CCCCCCCCCCCCCCCC(=O)NCC`: the inhibition in test [1] is 2.8%; in test [2], 72%; in test [3], 10%.

`CCCCCCCCCCCCCCCC(=O)Nc1ccccc1`: the inhibition in test [1] came out at 2.8%; in test [2], 18%; in test [3], 0.5%.

In the case of `CCCCCCCCCCCCCCCC(=O)NCC(C)C`, the inhibition in test [1] came out at 18.5%; in test [2], 6%; in test [3], 8.9%.

In the case of `CCCCCCCCCCCCCCCC(=O)NCc1ccc(OC)cc1`, the inhibition was found to be 25.4% in test [1], 3.7% in test [3] and 29% in test [4].

As for `CCCCCCCCCCCCCCCNC(=O)COC(C)=O`, the inhibition worked out at 16% in test [1], 87% in test [2] and 6% in test [3].

Regarding `CCCCCCCCCCCCCCCC(=O)N(CC)CC`, the inhibition in test [1] amounted to 3.3%; in test [3] it was 2.7%; in test [4], 2%.

Consider `CCCCCCCCCCCCCCCC(=O)NCCCC`, for which the inhibition came to 19.6% in test [1], 24% in test [2] and 12.9% in test [3].

Consider `CCCCCCCCCCCCCCCC(=O)Nc1cccc(O)c1`, for which the inhibition in test [1] is 40.9%; in test [3] it was 3.9%; in test [4], 51%.

With `CCCCCCCCCCCCCCCC(=O)NC`, the results for the inhibition in test [1] and in test [2] were 2.5% and 100%, respectively.

`CCCCCCCCCCCCCCCC(=O)NC(C)(C)C`: the inhibition in test [1] was 24.6%; in test [2] it was 0%; in test [3], 2%.

Take `CCCCCCCCCCCCCCCC(=O)NCC(=O)OC`: the inhibition stood at 100% in test [6]; 75% in test [7]; 7.3% in test [1]; 100% in test [2]; 4.1% in test [3].

Regarding `CCCCCCCCCCCCCCCC(=O)N(C)C`, the inhibition was 0.3% in test [1], 6.4% in test [3] and 30% in test [4].

As for `CCCCCCCCCCCCCCCC(=O)NC1CC1`, the inhibition in test [1] is 12.8%; in test [2] it was 57%; in test [3] it was 16.3%.

Regarding `CCCCCCCCCCCCCCCC(=O)NCc1ccc(C)cc1`, the inhibition in test [1] was 4.8%; in test [2], 100%; in test [3] it was 0.7%.

Regarding `CCCCCCCCCCCCCCCC(=O)Nc1ccc2ccccc2c1`, the values for the inhibition in test [1], in test [2] and in test [3] were 0.7%, 28% and 0.1%, respectively.

In the case of `CCCCCCCCCCCCCCCC(=O)NC1CCCC1`, the values for the inhibition in test [1], in test [3] and in test [4] were 27.1%, 9.5% and 43%, respectively.

With `CCCCCCCCCCCCCCCC(=O)NCCCCl`, the inhibition in test [1] was determined as 30.6%; in test [2] it was 27%; in test [3], 14.3%.

With `CCCCCCCCCCCCCCCC(=O)Nc1ccc(O)cc1`, the figures for the inhibition in test [1], in test [3] and in test [4] were 44.8%, 5% and 55%, respectively.

As for `CCCCCCCCCCCCCCCC(=O)N1CCOCC1`, the figures for the inhibition in test [1], in test [3] and in test [4] were 15.5%, 4.2% and 6%, respectively.

Turning to `C=CCNC(=O)CCCCCCCCCCCCCCC`, the inhibition stood at 13.3% in test [1], 67% in test [2] and 7.8% in test [3].

Turning to `CCCCCCCCCCCCCCCC(=O)NCCF`, the inhibition in test [1] came to 8.2%; in test [3], 3.9%; in test [4], 6%.

Consider `CCCCCCCCCCCCCCCC(=O)Nc1ccc(Cl)cc1`, for which the values for the inhibition in test [1], in test [2] and in test [3] were 11.1%, 11% and 7.4%, respectively.

Consider `CCCCCCCCCCCCCCCC(=O)NCCO`, for which the inhibition was found to be 100% in test [6], 62% in test [7] and 78% in test [2].

For `CCCCCCCCCCCCCCCC(=O)NCCC`, the values for the inhibition in test [1], in test [2] and in test [3] were 14.4%, 49% and 6.1%, respectively.

For `CCCCCCCCCCCCCCCC(=O)NOC`, the inhibition was 18.1% in test [1], 46% in test [2] and 5.2% in test [3].

Turning to `CCCCCCCCCCCCCCCC(=O)Nc1ccccc1C`, the values for the inhibition in test [1], in test [2] and in test [3] were 4.9%, 31% and 6.5%, respectively.

With `CCCCCCCCCCCCCCCC(=O)NCCCO`, the inhibition in test [6] stood at 81%; in test [7], 45%; in test [1], 15%; in test [2] it was 61%; in test [3], 6.4%.

In the case of `CCCCCCCCCCCCCCCC(=O)NC(c1ccccc1)c1ccccc1`, the figures for the inhibition in test [1], in test [3] and in test [4] were 2.2%, 1.1% and 0%, respectively.
